Assay results as given in ChEMBL document CHEMBL1154846, “Micropeptins from an Israeli fishpond water bloom of the cyanobacterium Microcystis sp” (J Nat Prod, 2010).
Activity calls are given as the source filed them. No cut-off for these calls is given here.

How the values were obtained:
[1] = biological target: Chymotrypsin-like elastase family member 1 (Homo sapiens) (UniProt Q9UNI1); assay: Inhibition of elastase after 20 mins
Outline: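 Elastase stock 75 mg/mL in 0.2 M Tris-HCl, pH 8. Sample (1 mg/mL DMSO stock) preincubated with enzyme in buffer at 30 °C for 20 min. N-Suc-Ala-Ala-Ala-p-nitroanilide substrate (1 mg/mL stock in Tris buffer) then added. Kinetics read at 405 nm, 37 °C, for 20 min.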

[2] = Inhibition of chymotrypsin after 30 mins
Outline: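 Commercial chymotrypsin, 10 mg/mL stock in 0.05 M Tris-HCl/100 mM NaCl/1 mM CaCl2, pH 7.5. Sample (1 mg/mL DMSO stock) preincubated with enzyme in buffer at 37 °C for 10 min. Suc-Gly-Gly-p-nitroanilide substrate (1 mg/mL stock in Tris buffer) then added. Reaction kinetics followed at 405 nm, 37 °C, for 30 min.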

Prothrombin = Prothrombin (Homo sapiens, UniProt P00734); assay: Inhibition of thrombin after 20 mins
Outline: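 Thrombin in 0.2 M Tris-HCl, pH 8, preincubated with sample (DMSO, 1 mg/mL stock) at 25 °C for 5 min. Z-Gly-Pro-Arg-4MβNA substrate (0.5 mg/mL stock in Tris buffer) then added. Reaction kinetics read at 405 nm, 37 °C, for 20 min; IC50 reported.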

[3] = Inhibition of trypsin after 30 mins
Outline: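 Trypsin stock 1 mg/mL in 0.05 M Tris-HCl/100 mM NaCl/1 mM CaCl2, pH 7.5. Sample (1 mg/mL DMSO stock) preincubated with enzyme at 37 °C for 10 min. BAPNA substrate (stock in 1:9 DMSO/Tris buffer) then added. Kinetics at 405 nm, 37 °C, for 30 min, giving IC50.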

Chain of Chymotrypsin-like elastase family member 1 (Homo sapiens) (Q9UNI1 whole entry): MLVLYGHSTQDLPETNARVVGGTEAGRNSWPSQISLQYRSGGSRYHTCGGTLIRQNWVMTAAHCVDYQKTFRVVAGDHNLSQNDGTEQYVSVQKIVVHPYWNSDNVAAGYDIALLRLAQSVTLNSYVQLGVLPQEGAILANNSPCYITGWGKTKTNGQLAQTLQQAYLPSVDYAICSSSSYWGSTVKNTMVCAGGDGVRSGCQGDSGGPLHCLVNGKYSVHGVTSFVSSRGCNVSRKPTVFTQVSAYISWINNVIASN

SMILES | Activity [1] | Activity [2] | Activity (Prothrombin) | IC50 [3] [µM] | IC50 (Prothrombin) [µM]
CC[C@H](C)[C@@H]1NC(=O)[C@H](Cc2ccccc2)N(C)C(=O)[C@H]([C@@H](C)CC)N2C(=O)[C@H](CC[C@H]2OC)NC(=O)[C@H](CCCNC(=N)N)NC(=O)[C@@H](NC(=O)[C@@H](COS(=O)(=O)O)OS(=O)(=O)O)[C@@H](C)OC1=O | inactive | inactive | inactive | 1.6 | –
CC[C@H](C)[C@@H]1NC(=O)[C@H](Cc2ccccc2)N(C)C(=O)[C@H]([C@@H](C)CC)N2C(=O)[C@H](CC[C@H]2O)NC(=O)[C@H](CCCNC(=N)N)NC(=O)[C@@H](NC(=O)[C@@H](COS(=O)(=O)O)OS(=O)(=O)O)[C@@H](C)OC1=O [CYANOPEPTOLIN SS] | inactive | inactive | – | 2.9 | –
CC[C@H](C)[C@@H]1NC(=O)[C@H](Cc2ccccc2)N(C)C(=O)[C@H]([C@@H](C)CC)N2C(=O)[C@H](CC[C@H]2O)NC(=O)[C@H](CCCNC(=N)N)NC(=O)[C@@H](NC(=O)[C@H](O)COS(=O)(=O)O)[C@@H](C)OC1=O [CYANOPEPTOLIN S] | inactive | inactive | inactive | 4.1 | –
CC[C@H](C)[C@@H]1NC(=O)[C@H](Cc2ccccc2)N(C)C(=O)[C@H]([C@@H](C)CC)N2C(=O)[C@H](CC[C@H]2O)NC(=O)[C@H](CCCN=C(N)N)NC(=O)[C@@H](NC(=O)[C@@H](COS(=O)(=O)O)OS(=O)(=O)O)[C@@H](C)OC1=O [CYANOPEPTOLIN SS] | – | – | – | – | 45.2

The next lines start with results.

Activity [1] | Activity [2] | Activity (Prothrombin) | IC50 [3] [µM] | SMILES | IC50 (Prothrombin) [µM]
inactive | inactive | inactive | 7.4 | CC[C@H](C)[C@@H]1NC(=O)[C@H](Cc2ccccc2)N(C)C(=O)[C@H]([C@@H](C)CC)N2C(=O)[C@H](CC[C@H]2OC)NC(=O)[C@H](CCCNC(=N)N)NC(=O)[C@@H](NC(=O)[C@@H](CO)OS(=O)(=O)O)[C@@H](C)OC1=O | –
inactive | inactive | inactive | 1.5 | CC[C@H](C)[C@@H]1NC(=O)[C@H](Cc2ccccc2)N(C)C(=O)[C@H]([C@@H](C)CC)N2C(=O)[C@H](CC[C@H]2OC)NC(=O)[C@H](CCCNC(=N)N)NC(=O)[C@@H](NC(=O)[C@H](O)COS(=O)(=O)O)[C@@H](C)OC1=O | –
inactive | inactive | – | 0.6 | CC[C@H](C)[C@@H]1NC(=O)[C@H](Cc2ccccc2)N(C)C(=O)[C@H]([C@@H](C)CC)N2C(=O)[C@H](CC[C@H]2OC)NC(=O)[C@H](CCCNC(=N)N)NC(=O)[C@@H](NC(=O)[C@H](O)CO)[C@@H](C)OC1=O | 52.9
inactive | inactive | inactive | 2.6 | CC[C@H](C)[C@@H]1NC(=O)[C@H](Cc2ccccc2)N(C)C(=O)[C@H]([C@@H](C)CC)N2C(=O)[C@H](CC[C@H]2O)NC(=O)[C@H](CCCNC(=N)N)NC(=O)[C@@H](NC(=O)[C@H](O)CO)[C@@H](C)OC1=O | –
inactive | inactive | inactive | – | CC[C@H](C)[C@@H]1NC(=O)[C@H](Cc2ccccc2)N(C)C(=O)[C@H]([C@@H](C)CC)N2C(=O)[C@H](CC[C@H]2OC)NC(=O)[C@H](CCCNC(=N)N)NC(=O)[C@@H](N)[C@@H](C)OC1=O | –
inactive | inactive | inactive | 24.2 | CC[C@H](C)[C@@H]1NC(=O)[C@H](Cc2ccccc2)N(C)C(=O)[C@H]([C@@H](C)CC)N2C(=O)[C@H](CC[C@H]2O)NC(=O)[C@H](CCCNC(=N)N)NC(=O)[C@@H](NC(=O)[C@@H](CO)OS(=O)(=O)O)[C@@H](C)OC1=O | –
